The source of these data is ChEMBL document CHEMBL3098107, “Synthesis of novel 2-cyano substituted glycyrrhetinic acid derivatives as inhibitors of cancer cells growth and NO production in LPS-activated J-774 cells” (Bioorg Med Chem, 2014).

What is called IC50 is the concentration at which inhibition is half-maximal.

A short description of series [1]: Cytotoxicity against human KB-3-1 cells assessed as cell survival after 24 hrs by MTT assay. It counts as functional, cell-based. The following applies: KB 3-1, 24 h. In short, it runs like this: (§1)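 Cells in log phase, in DMEM with 10% heat-inactivated FBS, seeded in triplicate. After 24 h adherence, they were exposed to graded doses for 24 h, then to MTT for 3 h. Formazan was dissolved in DMSO and read at 570 nm. IC50 is the concentration giving 50% survival. Three independent experiments, mean ± SEM.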

Series [2] concerns J774. As to the kind of experiment: Cytotoxicity against mouse J774 cells assessed as cell survival after 24 hrs by MTT assay. The following applies: J774, 24 h. Format: cell-based. The essentials: as §1
On the technique in general: Formazan colour is commonly taken as a measure of viable cells.

Series [3] has as its system J774. As to the kind of experiment: Antiinflammatory activity in mouse J774 cells assessed as inhibition of LPS-induced NO production after 24 hrs by Griess method. It counts as functional, cell-based. The following applies: J774, 24 h.
Series [4] concerns J774. Put plainly: Selectivity index, ratio of IC50 for mouse J774 cells to IC50 for human KB-3-1 cells. It counts as functional. The essentials:
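SI is the IC50 from the J-774 MTT assay divided by the IC50 from the KB-3-1 MTT assay, with both IC50 values from the 24 h assays.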

A short description of series [5]: Solubility of the compound in DMSO. Format: physicochemical.

`COC(=O)[C@@]1(C)CC[C@]2(C)CC[C@]3(C)C(=CC(=O)[C@@H]4[C@@]5(C)CC[C@H](O)C(C)(C)[C@@H]5CC[C@]43C)[C@@H]2C1`: the IC50 (in series [1]; in the series with J774 [2]; with J774 [3]) was above 100 µM each time.

Take `COC(=O)[C@@]1(C)CC[C@]2(C)CC[C@]3(C)[C@H](C(=O)C=C4[C@@]5(C)C=C(C#N)C(=O)C(C)(C)[C@@H]5CC[C@]43C)[C@@H]2C1`: the IC50 came out at 0.3 µM in series [1], 3.32 µM in the series on J774 [2] and 0.11 µM in the series on J774 [3]. The “Ratio IC50” value with J774 [4] worked out at 11.

For `COC(=O)[C@@]1(C)CC[C@]2(C)CC[C@]3(C)C(=CC[C@@H]4[C@@]5(C)C/C(=C\O)C(=O)C(C)(C)[C@@H]5CC[C@]43C)[C@@H]2C1`, the values for the IC50 (in series [1]; with J774 [2]; in the series with J774 [3]) were 40 µM, above 100 µM and 10.5 µM, respectively. The “Ratio IC50” value in the series with J774 [4] is given as above 2.5.

As to `COC(=O)[C@@]1(C)CC[C@]2(C)CC[C@]3(C)C(=CC[C@@H]4[C@@]5(C)Cc6cnoc6C(C)(C)[C@@H]5CC[C@]43C)[C@@H]2C1`, the values for the IC50 (in series [1]; in the series on J774 [2]; in the series on J774 [3]) were above 100 µM, above 100 µM and 12.4 µM, respectively.

For the compound `COC(=O)[C@@]1(C)CC[C@]2(C)CC[C@]3(C)C(=CC[C@@H]4[C@@]5(C)CC(C#N)=C(O)C(C)(C)[C@@H]5CC[C@]43C)[C@@H]2C1`, the IC50 is 80 µM in series [1], above 100 µM with J774 [2] and 8 µM with J774 [3]. Further, in the series with J774 [4], the “Ratio IC50” value is above 1.3.

Consider `COC(=O)[C@@]1(C)CC[C@]2(C)CC[C@]3(C)[C@H](C(=O)C[C@@H]4[C@@]5(C)CC[C@H](O)C(C)(C)[C@@H]5CC[C@]43C)[C@@H]2C1`, for which the results for the IC50 (in series [1]; in the series with J774 [2]; in the series with J774 [3]) were 6.8 µM, 56.1 µM and 59.4 µM, respectively. Also, the “Ratio IC50” value with J774 [4] stood at 8.3.

With `COC(=O)[C@@]1(C)CC[C@]2(C)CC[C@]3(C)[C@H](C(=O)C[C@@H]4[C@@]5(C)CCC(=O)C(C)(C)[C@@H]5CC[C@]43C)[C@@H]2C1`, the IC50 was 25.2 µM in series [1], above 100 µM in the series on J774 [2] and 23.4 µM in the series on J774 [3]. In the series with J774 [4], the “Ratio IC50” value is listed as above 3.9.

In the case of `COC(=O)[C@@]1(C)CC[C@]2(C)CC[C@]3(C)C(=CC[C@@H]4[C@@]5(C)C=C(C#N)C(=O)C(C)(C)[C@@H]5CC[C@]43C)[C@@H]2C1`, in series [5], the solubility entry is listed as “Insoluble”.

As for `COC(=O)[C@@]1(C)CC[C@]2(C)CC[C@]3(C)C(=CC[C@@H]4[C@@]5(C)CC[C@H](O)C(C)(C)[C@@H]5CC[C@]43C)[C@@H]2C1`, the solubility result in series [5] is “Insoluble”.

Regarding `COC(=O)[C@@]1(C)CC[C@]2(C)CC[C@]3(C)C(=CC[C@@H]4[C@@]5(C)CCC(=O)C(C)(C)[C@@H]5CC[C@]43C)[C@@H]2C1`, the solubility entry in series [5] is on record as “Insoluble”.

Regarding `COC(=O)[C@]1(C)C=C2C3=CC(=O)[C@@H]4[C@@]5(C)C=C(C#N)C(=O)C(C)(C)[C@@H]5CC[C@@]4(C)[C@]3(C)CC[C@@]2(C)CC1`, the IC50 in series [1] stood at 4 µM; with J774 [2], 7 µM; with J774 [3], 5.6 µM. Besides, the “Ratio IC50” value with J774 [4] stood at 1.8.

For the compound `COC(=O)[C@@]1(C)CC[C@]2(C)CC[C@]3(C)[C@H](C(=O)C[C@@H]4[C@@]5(C)C=C(C#N)C(=O)C(C)(C)[C@@H]5CC[C@]43C)[C@@H]2C1`, the results for the IC50 (in series [1]; with J774 [2]; in the series on J774 [3]) were 5.5 µM, above 100 µM and 2.8 µM, respectively. Also, the “Ratio IC50” value with J774 [4] is reported as above 18.2.

In the case of `COC(=O)[C@]1(C)C=C2C3=CC(=O)[C@@H]4[C@@]5(C)CC[C@H](O)C(C)(C)[C@@H]5CC[C@@]4(C)[C@]3(C)CC[C@@]2(C)CC1`, the IC50 with J774 [2] and in the series with J774 [3] was above 100 µM each time.

As for `COC(=O)[C@]1(C)C=C2C3=CC(=O)[C@@H]4[C@@]5(C)CCC(=O)C(C)(C)[C@@H]5CC[C@@]4(C)[C@]3(C)CC[C@@]2(C)CC1`, the IC50 with J774 [2] was determined as 20.1 µM; in the series with J774 [3] it was 16.3 µM.

Regarding `COC(=O)[C@]1(C)C=C2C3=CC(=O)[C@@H]4[C@@]5(C)C/C(=C/O)C(=O)C(C)(C)[C@@H]5CC[C@@]4(C)[C@]3(C)CC[C@@]2(C)CC1`, the IC50 is 13.4 µM in the series on J774 [2] and 14.5 µM in the series on J774 [3].

On to `COC(=O)[C@@]1(C)CC[C@]2(C)CC[C@]3(C)C(=CC(=O)[C@@H]4[C@@]5(C)C=C(C#N)C(=O)C(C)(C)[C@@H]5CC[C@]43C)[C@@H]2C1`, for which the half-inhibitory concentration (IC50) in series [1] was 20 µM; in the series on J774 [2], above 100 µM; with J774 [3] it was 2 µM. Besides, in the series on J774 [4], the “Ratio IC50” value is listed as above 5.

On to `COc1ccc2c(c1)c(CC(=O)O)c(C)n2C(=O)c1ccc(Cl)cc1` [INDOMETHACIN], for which the results for the IC50 in the series on J774 [2] and in the series with J774 [3] were above 100 µM and 29.6 µM, respectively.
